Published values pooled from the literature.

| SMILES | tested on | assay | test system | setting | measurement | result |
| --- | --- | --- | --- | --- | --- | --- |
| O=C(O)c1cn(C2CC2)c2cc(N3CCNCC3)c(F)cc2c1=O | Salmonella enterica | microbial growth | ATCC13311 | – | MIC | 4 µM |
| O=C(O)c1cn(C2CC2)c2cc(N3CCNCC3)c(F)cc2c1=O | Salmonella enterica | microbial growth, broth dilution | TYPHIMURIUM | – | MIC | 0.03 µM |
| C=CC(=O)NC1CCN(c2ncc3ncnc(Nc4ccc(Oc5ccc6c(c5)ncn6C)c(C)c4)c3n2)CC1 | AU565 | cell growth or viability | – | – | EC50 | 20.8 nM |
| C=C/C=C(\C)CC[C@@H]1C[C@@H](O)CC(=O)O1 | Bacillus cereus | microbial growth, broth dilution | ATCC10876 | – | MIC | 128 µg/mL |
| CCNCCCn1c2c(c3cc(OC)c(OC)cc3c1=O)C(=O)c1cc3c(nc1-2)OCO3 | TC-71 | cell growth or viability, MTS | – | 72 h | IC50 | 122 nM |
| CC(C)C[C@@H]1NC(=O)[C@@H](N(C)C(=O)[C@H](CC2CCC2)NC(=O)[C@@H]2C[C@@H](F)CN2C(=O)C2(C(F)(F)F)CC(F)(F)C2)CCCCNC(=O)C2(CC2)NC(=O)[C@H](Cc2cc(Cl)ccc2Cl)N(C)C1=O | NCI-H69 | cell growth or viability, MTT | – | 5 days | GI50 | 13 nM |
| CC(=O)OCC1=C(C(=O)O)N2C(=O)[C@@H](NC(=O)Cc3cccs3)[C@H]2SC1 | Salmonella enterica | microbial growth, broth dilution | TYPHIMURIUM | – | MIC | < 127 µg/mL |
| COc1cc2c3c(n(CCCN4CCOCC4)c(=O)c2cc1OC)-c1nc2c(cc1C3=O)OCO2 | RPMI-8226 | cell growth or viability, MTS | – | 72 h | IC50 | 905 nM |
